Measured values of several laboratories.
Protocols differ between the studies behind these lines.
Cell line: PC-3
Read-out: cell growth or viability

| Compound | method | tested at | inhibition [%] |
| --- | --- | --- | --- |
| O=C(CN1C(=O)/C(=C/c2ccccc2)SC1=S)Nc1ccccc1 | MTT | 10 µM | 43.8 |
| CCc1cccc(NC(=O)C2CCCN(C(=O)c3cc(C(F)(F)F)cc(C(F)(F)F)c3)C2)c1 (stereo not drawn) | WST-1 | 100 µM | 0 |
| COc1ccc(C(=O)/C=C/c2cccc(Cl)c2Cl)cc1S(N)(=O)=O | SRB | 10 µM | 95 |
| O=C(Nc1cccc(Cc2ccccc2)c1)C1CCCN(C(=O)c2cc(C(F)(F)F)cc(C(F)(F)F)c2)C1 (stereo not drawn) | WST-1 | 100 µM | 0 |
| O=C(CN1C(=O)/C(=C/c2ccc([N+](=O)[O-])cc2)SC1=S)Nc1ccccc1 | MTT | 10 µM | 16.6 |
| COc1ccc(C(=O)/C=C/c2cccc3ccccc23)cc1S(N)(=O)=O | SRB | 10 µM | 87 |
| COC(=O)c1cc(-c2cccc(NC(=O)C3CCCN(C(=O)c4cc(C(F)(F)F)cc(C(F)(F)F)c4)C3)c2)co1 (stereo not drawn) | WST-1 | 100 µM | 0 |
| COc1cc(CNC(=O)CCCC/C=C/C(C)C)ccc1O | SRB | 10 µM | 19 |
| O=C(Nc1cccc(S(=O)(=O)N2CCCC2)c1)C1CCCN(C(=O)c2cc(C(F)(F)F)cc(C(F)(F)F)c2)C1 (stereo not drawn) | WST-1 | 100 µM | 0 |
| COc1cccc(NC(=O)CN2C(=O)/C(=C/c3cccs3)SC2=S)c1 | MTT | 10 µM | 7.28 |
| COc1ccccc1/C=C/C(=O)c1ccc(OC)c(S(N)(=O)=O)c1 | SRB | 10 µM | 52 |
| COc1ccc(/C=C2\SC(=S)N(CC(=O)Nc3ccccc3)C2=O)cc1 | MTT | 10 µM | 25 |
| COc1ccc(C(=O)/C=C/c2cccc(Cl)c2)cc1S(N)(=O)=O | SRB | 10 µM | 68 |
| CC(=O)c1cccc(NC(=O)C2CCCN(C(=O)c3cc(C(F)(F)F)cc(C(F)(F)F)c3)C2)c1 (stereo not drawn) | WST-1 | 100 µM | 0 |
| O=C(CN1C(=O)/C(=C/c2ccc(Cl)cc2)SC1=S)Nc1ccccc1 | MTT | 10 µM | 32.3 |
